Results reported in ChEMBL document CHEMBL4368880, “Synthesis and biological evaluation of 3-(1,3,4-oxadiazol-2-yl)-1,8-naphthyridin-4(1H)-ones as cisplatin sensitizers” (Medchemcomm, 2018).
Active and inactive are the calls of the source. The rule behind the calls is not given here.

Key:
L02 [1] = assay: Cytotoxicity against human LO2 cells assessed as reduction in cell growth at 5 to 10 uM after 24 hrs by MTT assay; type: cell-based; conditions: l02, 24 h
HCT-116 [2] = assay: Potentiation of cisplatin-induced morphological changes in human HCT116 cells assessed as cell shrinkage at 2.5 uM preincubated for 24 hrs followed by cisplatin addition and measured after 48 hrs by Hoechst 33258 staining based fluorescence microscopic analysis; type: functional
How it was run: (§1)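 HCT116 given compound for 24 h, then cisplatin (2.5 μM) for 48 h. Fixed in 4% paraformaldehyde, stained with Hoechst 33258 at 5 μg mL–1, and nuclei examined and counted under a fluorescence microscope. Blue fluorescence quantified, with t-test over three independent experiments.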

HCT-116 [3] = assay: Induction of morphological changes in human HCT116 cells assessed as cell shrinkage at 2.5 uM measured after 24 hrs by Hoechst 33258 staining based fluorescence microscopic analysis; type: functional
[4] = biological target: Serine/threonine-protein kinase ATR (Homo sapiens) (UniProt Q13535); assay: Inhibition of ATR in human HCT116 cells assessed as reduction in cisplatin-induced CHK1 expression preincubated for 24 hrs followed by cisplatin addition and measured after 48 hrs by Western blot analysis; type: cell-based
Sequence of Serine/threonine-protein kinase ATR (Homo sapiens) (Q13535 whole entry, looked up): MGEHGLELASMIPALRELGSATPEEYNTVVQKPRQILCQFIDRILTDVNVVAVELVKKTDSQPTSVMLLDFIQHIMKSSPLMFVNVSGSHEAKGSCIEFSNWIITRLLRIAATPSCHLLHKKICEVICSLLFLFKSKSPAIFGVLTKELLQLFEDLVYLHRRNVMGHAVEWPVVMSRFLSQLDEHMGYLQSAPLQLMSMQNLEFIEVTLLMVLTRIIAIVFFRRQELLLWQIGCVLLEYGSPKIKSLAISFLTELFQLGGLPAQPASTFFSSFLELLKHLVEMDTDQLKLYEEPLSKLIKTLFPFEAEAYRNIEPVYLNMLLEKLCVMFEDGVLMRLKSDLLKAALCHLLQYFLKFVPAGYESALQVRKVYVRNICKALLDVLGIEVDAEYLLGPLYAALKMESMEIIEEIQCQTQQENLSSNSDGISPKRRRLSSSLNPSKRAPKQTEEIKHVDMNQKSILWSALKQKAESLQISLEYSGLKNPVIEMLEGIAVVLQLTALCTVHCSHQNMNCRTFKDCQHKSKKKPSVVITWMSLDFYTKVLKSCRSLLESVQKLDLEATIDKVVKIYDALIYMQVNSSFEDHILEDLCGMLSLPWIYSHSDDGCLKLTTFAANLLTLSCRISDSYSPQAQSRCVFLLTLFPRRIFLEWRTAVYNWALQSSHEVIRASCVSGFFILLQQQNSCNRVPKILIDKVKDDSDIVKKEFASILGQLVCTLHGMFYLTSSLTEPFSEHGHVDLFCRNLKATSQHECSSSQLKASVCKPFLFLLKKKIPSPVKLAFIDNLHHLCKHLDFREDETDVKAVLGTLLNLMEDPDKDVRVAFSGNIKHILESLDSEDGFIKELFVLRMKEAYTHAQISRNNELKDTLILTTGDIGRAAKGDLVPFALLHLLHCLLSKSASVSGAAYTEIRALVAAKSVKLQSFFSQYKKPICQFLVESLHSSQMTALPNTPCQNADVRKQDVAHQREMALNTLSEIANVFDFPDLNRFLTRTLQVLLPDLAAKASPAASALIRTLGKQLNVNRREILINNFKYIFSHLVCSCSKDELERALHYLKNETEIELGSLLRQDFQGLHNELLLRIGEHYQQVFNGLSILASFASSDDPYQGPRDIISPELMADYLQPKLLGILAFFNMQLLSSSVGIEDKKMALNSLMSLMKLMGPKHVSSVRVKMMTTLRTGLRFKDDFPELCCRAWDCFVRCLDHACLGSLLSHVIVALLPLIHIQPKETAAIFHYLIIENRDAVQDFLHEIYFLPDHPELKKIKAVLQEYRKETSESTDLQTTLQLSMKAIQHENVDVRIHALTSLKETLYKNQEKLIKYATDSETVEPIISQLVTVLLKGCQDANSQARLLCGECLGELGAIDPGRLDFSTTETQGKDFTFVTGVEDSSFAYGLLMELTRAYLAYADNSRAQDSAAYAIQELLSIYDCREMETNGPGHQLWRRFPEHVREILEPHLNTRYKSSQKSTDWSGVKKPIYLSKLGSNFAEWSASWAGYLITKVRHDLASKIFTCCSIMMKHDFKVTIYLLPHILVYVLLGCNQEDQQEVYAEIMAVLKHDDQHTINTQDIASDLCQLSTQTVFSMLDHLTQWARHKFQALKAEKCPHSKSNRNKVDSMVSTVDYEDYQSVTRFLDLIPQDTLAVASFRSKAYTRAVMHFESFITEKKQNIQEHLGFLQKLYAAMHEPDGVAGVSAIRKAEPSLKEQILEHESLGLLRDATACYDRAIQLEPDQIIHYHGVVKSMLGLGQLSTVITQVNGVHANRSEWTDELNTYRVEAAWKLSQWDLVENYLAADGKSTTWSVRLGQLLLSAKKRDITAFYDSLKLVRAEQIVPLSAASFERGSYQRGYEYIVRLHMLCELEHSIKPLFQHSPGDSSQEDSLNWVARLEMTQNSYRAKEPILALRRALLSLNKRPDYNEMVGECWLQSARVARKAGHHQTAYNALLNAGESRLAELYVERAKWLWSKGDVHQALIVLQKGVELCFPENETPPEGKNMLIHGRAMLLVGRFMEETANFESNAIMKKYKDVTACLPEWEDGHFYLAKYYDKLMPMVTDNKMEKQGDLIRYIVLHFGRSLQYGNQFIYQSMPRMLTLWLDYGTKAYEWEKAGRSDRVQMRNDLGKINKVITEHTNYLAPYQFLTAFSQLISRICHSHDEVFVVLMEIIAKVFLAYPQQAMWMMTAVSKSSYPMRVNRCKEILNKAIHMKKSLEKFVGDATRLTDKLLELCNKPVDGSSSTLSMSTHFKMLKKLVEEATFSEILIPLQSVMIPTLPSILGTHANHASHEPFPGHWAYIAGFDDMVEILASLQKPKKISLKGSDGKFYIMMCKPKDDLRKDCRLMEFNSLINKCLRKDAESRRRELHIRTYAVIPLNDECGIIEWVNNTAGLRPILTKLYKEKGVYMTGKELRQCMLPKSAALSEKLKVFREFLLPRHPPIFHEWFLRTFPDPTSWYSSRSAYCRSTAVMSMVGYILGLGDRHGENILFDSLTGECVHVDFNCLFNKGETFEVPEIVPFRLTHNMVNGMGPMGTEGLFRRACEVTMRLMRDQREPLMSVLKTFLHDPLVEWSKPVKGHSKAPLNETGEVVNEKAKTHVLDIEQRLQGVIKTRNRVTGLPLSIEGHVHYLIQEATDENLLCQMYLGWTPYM
How it was run: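 HCT116 exposed to compound for 24 h before 48 h with cisplatin at 2.5 μM. Lysis in RIPA buffer with protease and phosphatase inhibitors, protein measured by BCA, equal loads run on 12% SDS-PAGE and moved to PVDF. Blocked in 5% milk, anti-CHK1 mouse mAb overnight at 4 °C, HRP secondary and ECL detection, GAPDH as loading control.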

HCT-116 [5] = assay: Induction of morphological changes in human HCT116 cells assessed as chromatin condensation at 2.5 uM measured after 24 hrs by Hoechst 33258 staining based fluorescence microscopic analysis; type: functional, cell-based
MCF7 [6] = assay: Growth inhibition of human MCF7 cells at 10 uM after 24 hrs by MTT assay relative to control; type: functional; conditions: MCF7, 24 h, read-out: GI
How it was run: (§2)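 Monolayers seeded 24 h before treatment, then exposed to compound, with DMEM or RPMI 1640 plus 10% FBS as growth medium. MTT (5 mg mL–1 stock) incubated 2–4 h at 37 °C, formazan dissolved in DMSO, and absorbance read at 570 nm. Growth inhibition reported as % of control.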

A549 [7] = assay: Growth inhibition of human A549 cells at 10 uM after 24 hrs by MTT assay relative to control; type: functional; conditions: A549, 24 h, read-out: GI; how it was run: as §2
HeLa [8] = assay: Growth inhibition of human HeLa cells at 10 uM after 24 hrs by MTT assay relative to control; type: functional; conditions: read-out: GI; how it was run: as §2
KB [9] = assay: Growth inhibition of human KB cells at 10 uM after 24 hrs by MTT assay relative to control; type: functional; conditions: read-out: GI; how it was run: as §2
HCT-116 [10] = assay: Potentiation of cisplatin-induced apoptosis in human HCT116 cells assessed as early apoptotic cells at 2.5 uM preincubated for 24 hrs followed by cisplatin addition and measured after 48 hrs by Annexin V-FITC/propidium iodide staining based flow cytometry (reference value: 4.07%); type: functional
How it was run: (§3)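 HCT116 pretreated with compound for 24 h, then cisplatin at 2.5 μM added for 48 h. Cells harvested, washed in cold PBS, pelleted, stained with annexin V-FITC and propidium iodide, and counted by flow cytometry. Three independent experiments.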

HCT-116 [11] = assay: Potentiation of cisplatin-induced apoptosis in human HCT116 cells assessed as necrotic cells at 2.5 uM preincubated for 24 hrs followed by cisplatin addition and measured after 48 hrs by Annexin V-FITC/propidium iodide staining based flow cytometry (reference value: 11.3%); type: functional; how it was run: as §3
HepG2 [12] = assay: Growth inhibition of human HepG2 cells at 10 uM after 24 hrs by MTT assay relative to control; type: functional; conditions: HepG2, 24 h, read-out: GI; how it was run: as §2
KB [13] = assay: Growth inhibition of human KB cells at 5 uM after 24 hrs by MTT assay relative to control; type: functional; conditions: read-out: GI; how it was run: as §2
HeLa [14] = assay: Growth inhibition of human HeLa cells at 5 uM after 24 hrs by MTT assay relative to control; type: functional; conditions: read-out: GI; how it was run: as §2
HCT-116 [15] = assay: Induction of apoptosis in human HCT116 cells assessed as viable cells at 2.5 uM after 24 hrs by Annexin V-FITC/propidium iodide staining based flow cytometry (reference value: 76.5%); type: functional; conditions: HCT-116, 24 h, read-out: Activity
HCT-116 [16] = assay: Induction of apoptosis in human HCT116 cells assessed as early apoptotic cells at 2.5 uM after 24 hrs by Annexin V-FITC/propidium iodide staining based flow cytometry (reference value: 5.75%); type: functional
HCT-116 [17] = assay: Induction of morphological changes in human HCT116 cells assessed as reduction in number of adherent cells at 2.5 uM measured after 24 hrs by Hoechst 33258 staining based fluorescence microscopic analysis; type: functional, cell-based
HCT-116 [18] = assay: Induction of apoptosis in human HCT116 cells assessed as late apoptotic cells at 2.5 uM after 24 hrs by Annexin V-FITC/propidium iodide staining based flow cytometry (reference value: 7.36%); type: functional
HCT-116 [19] = assay: Potentiation of cisplatin-induced morphological changes in human HCT116 cells assessed as reduction in number of adherent cells at 2.5 uM preincubated for 24 hrs followed by cisplatin addition and measured after 48 hrs by Hoechst 33258 staining based fluorescence microscopic analysis; type: functional, cell-based; how it was run: as §1
HCT-116 [20] = assay: Potentiation of cisplatin-induced apoptosis in human HCT116 cells assessed as late apoptotic cells at 2.5 uM preincubated for 24 hrs followed by cisplatin addition and measured after 48 hrs by Annexin V-FITC/propidium iodide staining based flow cytometry (reference value: 11.5%); type: functional; how it was run: as §3
HCT-116 [21] = assay: Potentiation of cisplatin-induced morphological changes in human HCT116 cells assessed as chromatin condensation at 2.5 uM preincubated for 24 hrs followed by cisplatin addition and measured after 48 hrs by Hoechst 33258 staining based fluorescence microscopic analysis; type: functional, cell-based; how it was run: as §1
HCT-116 [22] = assay: Growth inhibition of human HCT116 cells at 2.5 uM after 24 hrs by MTT assay relative to control; type: functional; conditions: HCT-116, 24 h, read-out: GI; how it was run: as §2
HCT-116 [23] = assay: Growth inhibition of human HCT116 cells at 10 uM after 24 hrs by MTT assay relative to control; type: functional; conditions: HCT-116, 24 h, read-out: GI; how it was run: as §2
HCT-116 [24] = assay: Potentiation of cisplatin-induced antiproliferative activity against human HCT116 cells assessed as cell growth inhibition at 2.5 uM preincubated for 24 hrs followed by 2.5 uM cisplatin addition and measured after 48 hrs by MTT assay (reference value: 26.98 +/-2.84%); type: functional; conditions: read-out: GI
HCT-116 [25] = assay: Induction of apoptosis in human HCT116 cells assessed as necrotic cells at 2.5 uM after 24 hrs by Annexin V-FITC/propidium iodide staining based flow cytometry (reference value: […]); type: functional
MCF7 [26] = assay: Growth inhibition of human MCF7 cells at 5 uM after 24 hrs by MTT assay relative to control; type: functional; conditions: MCF7, 24 h, read-out: GI; how it was run: as §2
L02 [27] = assay: Cytotoxicity against human LO2 cells assessed as reduction in cell growth at 2.5 uM preincubated for 24 hrs followed by cisplatin addition and measured after 48 hrs by MTT assay; type: cell-based; conditions: l02, 48 h
HCT-116 [28] = assay: Potentiation of cisplatin-induced apoptosis in human HCT116 cells assessed as viable cells at 2.5 uM preincubated for 24 hrs followed by cisplatin addition and measured after 48 hrs by Annexin V-FITC/propidium iodide staining based flow cytometry (reference value: 73.2%); type: functional; conditions: read-out: Activity; how it was run: as §3
HCT-116 [29] = assay: Growth inhibition of human HCT116 cells at 5 uM after 24 hrs by MTT assay relative to control; type: functional; conditions: HCT-116, 24 h, read-out: GI; how it was run: as §2
HepG2 [30] = assay: Growth inhibition of human HepG2 cells at 5 uM after 24 hrs by MTT assay relative to control; type: functional; conditions: HepG2, 24 h, read-out: GI; how it was run: as §2
A549 [31] = assay: Growth inhibition of human A549 cells at 5 uM after 24 hrs by MTT assay relative to control; type: functional; conditions: A549, 24 h, read-out: GI; how it was run: as §2

Row | SMILES | Activity (L02 [1]) | Activity (HCT-116 [2]) | Activity (HCT-116 [3]) | inhibition [4] | Activity (HCT-116 [5]) | inhibition of growth at 10 µM (MCF7 [6]) | inhibition of growth at 10 µM (A549 [7]) | inhibition of growth at 10 µM (HeLa [8]) | inhibition of growth at 10 µM (KB [9]) | Activity (HCT-116 [10]) | Activity (HCT-116 [11]) | inhibition of growth at 10 µM (HepG2 [12]) | inhibition of growth at 5 µM (KB [13]) | inhibition of growth at 5 µM (HeLa [14]) | viability at 2.5 µM (HCT-116 [15]) | Activity (HCT-116 [16]) | Activity (HCT-116 [17]) | Activity (HCT-116 [18]) | Activity (HCT-116 [19]) | Activity (HCT-116 [20]) | also measured
1 | Cc1ccc(-c2nnc(-c3c[nH]c4ncc(-c5ccc(S(C)(=O)=O)cc5)cc4c3=O)o2)cc1 | Non-Toxic | Active | Active | Dose-dependent effect | Active | 10.6% | 11.2% | 18.5% | 3.19% | 20% | 31.2% | 8.94% | 0.43% | 10.4% | 72.4% | 10.6% | Active | 6.26% | Active | 17.7% | Activity (HCT-116 [21]): Active; inhibition of growth at 2.5 µM (HCT-116 [22]): 7.47%; inhibition of growth at 10 µM (HCT-116 [23]): 24.4%; inhibition of growth at 2.5 µM (HCT-116 [24]): 54.8%; Activity (HCT-116 [25]): 10.8%; inhibition of growth at 5 µM (MCF7 [26]): 6.26%; Activity (L02 [27]): Non-Toxic; viability at 2.5 µM (HCT-116 [28]): 31.2%; inhibition of growth at 5 µM (HCT-116 [29]): 20.4%; inhibition of growth at 5 µM (HepG2 [30]): 6.9%; inhibition of growth at 5 µM (A549 [31]): 6.69%
2 | Cc1cccc(-c2nnc(-c3c[nH]c4ncc(-c5ccc(S(C)(=O)=O)cc5)cc4c3=O)o2)c1 | Non-Toxic | Active | Active | Dose-dependent effect | Active | 7.76% | 8.95% | 2.57% | 7.5% | 6.98% | 23.4% | 13.3% | 3.7% | 1.49% | 70.4% | 4.61% | Active | 6.89% | Active | 17.2% | Activity (HCT-116 [21]): Active; inhibition of growth at 2.5 µM (HCT-116 [22]): 8.13%; inhibition of growth at 10 µM (HCT-116 [23]): 25.2%; inhibition of growth at 2.5 µM (HCT-116 [24]): 50.8%; Activity (HCT-116 [25]): 18.1%; inhibition of growth at 5 µM (MCF7 [26]): 1.86%; Activity (L02 [27]): Non-Toxic; viability at 2.5 µM (HCT-116 [28]): 52.4%; inhibition of growth at 5 µM (HCT-116 [29]): 20.4%; inhibition of growth at 5 µM (HepG2 [30]): 13.2%; inhibition of growth at 5 µM (A549 [31]): 7.92%
